From PubChem BioAssay
SENP8 block-1 = SENP8 protease inhibitors, primary screen, biochemical, luminescence. purified SENP8, Z-RLRGG-aminoluciferin cleavage. inhibition, % at 10 µM. hit rate 1.2% among 330,000. AID 2540, 2010; in the data active means inhibition above about 50%
SENP1 FRET inh = human SENP1 catalytic domain inhibitors, primary screen, biochemical, FRET, uHTS; Sentrin-specific protease 1 (Homo sapiens), Q9P0U3; inhibition, % at 10 µM; recombinant SENP1 catalytic domain, CyPet-SUMO1-YPet FRET cleavage; hit rate 0.21% among 360,000;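 active means inhibition at least 30% at 10 µM, raw YFP signal under a set limit, fluorescence ratio 0.5 to 1.5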
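Test system: hSENP1 catalytic domain, recombinant; Amount: 20 pM final SENP1 enzyme; Medium: Tris pH 8 buffer plus EDTA, NaCl, BME, BSA, NP40, catalase; Schedule: 50 min enzyme reaction, room temperature, light-protected; Technique: FRET fluorescence in CFP and YFP emission channels; Controls: no-enzyme wells low, DMSO-plus-enzyme wells high control.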
SENP6 block = SENP6 protease inhibitors, primary screen, biochemical, luminescence, uHTS. Sentrin-specific protease 6 (Homo sapiens), Q9GZR1. Recombinant SENP6 catalytic domain, aminoluciferin luminescence. inhibition, % at 10 µM. hit rate 1.8% among 330,000;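 active means inhibition above about 50% at the single tested dose, limit read from the data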
SENP8 block-2 = human SENP8 protease inhibitors, primary screen, biochemical, fluorescence, Nedd8 protein substrate, uHTS | Sentrin-specific protease 8 (Homo sapiens), Q96LD8 | hit rate 0.64% among 360,000 | recombinant SENP8 | inhibition, % at 20 µM; in the data active means inhibition mostly above about 40%, no sharp cut-off; inactive means mostly below about 27%
SENP7 block = SENP7 protease inhibitors, primary screen, biochemical, luminescence, uHTS. hit rate 1.5% among 330,000. Sentrin-specific protease 7 (Homo sapiens), Q9BQF6. recombinant SENP7, Z-RLRGG-aminoluciferin luminescence, 40 min. inhibition, % at 5 µM;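 active means inhibition above about 50% at the single test dose, limit read from the data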
Target sequence (Q9BQF6 706-1050 limits assumed): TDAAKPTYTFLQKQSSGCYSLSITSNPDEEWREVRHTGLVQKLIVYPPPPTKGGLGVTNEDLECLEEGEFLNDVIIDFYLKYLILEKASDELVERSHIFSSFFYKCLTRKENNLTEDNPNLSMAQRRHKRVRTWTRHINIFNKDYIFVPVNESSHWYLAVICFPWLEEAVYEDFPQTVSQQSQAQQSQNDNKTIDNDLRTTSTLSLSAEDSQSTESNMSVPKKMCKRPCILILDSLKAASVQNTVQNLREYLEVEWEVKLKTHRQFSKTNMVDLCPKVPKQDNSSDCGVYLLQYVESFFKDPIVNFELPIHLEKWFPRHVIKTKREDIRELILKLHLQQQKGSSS
CendR NRP1 mod = modulators of CendR peptide binding to NRP-1, primary screen, biochemical, fluorescence polarization, uHTS | Neuropilin-1 (Homo sapiens), O14786 | hit rate 0.85% among 360,000 | FAM-RPARPAR peptide binding to NRP-1 | inhibition, % at 25 µM;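 active means inhibition or corrected inhibition above about 18%, plus a signal ratio from 0.5 to 1.5, limit read from the data, passing the limit was not always enough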
Of the large screens only hits and unclear results are named; the others gave an inactive call. Sampled rows, rich in hits. Any-hit rate of the full collection: about 3.3%.

Cc1ccccc1-n1ncc2c1CC(C)(C)CC2NC(=O)c1ccncc1 (stereo unspecified)	CendR NRP1 mod 44.2
COc1cc(CN2C[C@@H](CO)O[C@@H](n3cnc4c(N5CCN(c6ccccc6)CC5)ncnc43)C2)cc(OC)c1OC	CendR NRP1 mod 36.6 (no result: SENP8 block-1, SENP6 block, SENP7 block)
COc1ccc(/C=N/Nc2ccccn2)c(OC)c1OC	none
COc1ccc([C@H]2CC(=O)C=C(c3ccccc3C(F)(F)F)C2)cc1	CendR NRP1 mod 28.7
COCCNC(=O)C1(C)Cc2c(-c3ccc4c(c3)OCO4)ccnc2O1 (stereo unspecified)	none (no result: SENP8 block-1, SENP6 block, SENP7 block)
O=C(Nc1ccc(Cl)cc1)c1csc([C@@H]2O[C@H](CO)[C@@H](O)[C@H]2O)n1	none (no result: SENP8 block-1, SENP6 block, SENP7 block)
O=C(Cn1ccc(NC(=O)OCc2ccccc2)nc1=O)NCc1ccc2[nH]ccc2c1	CendR NRP1 mod 23.6
CC(C)(C)OC(=O)C[C@@H]1C/C=C\C[C@@H](CC(=O)NCCO)C(=O)NC[C@@H](c2ccccc2)OC1=O	CendR NRP1 mod 18.2
O=C(CCNS(=O)(=O)c1ccc(F)c(F)c1)NCCN1CCOCC1	none
Cc1c(CC(=O)N2CCN(C(=O)C3COc4ccccc4O3)CC2)c(=O)oc2cc(O)ccc12 (stereo unspecified)	CendR NRP1 mod 72
CC(C)=CC(O)C/C(C)=C/COc1ccc2ccc(=O)oc2c1 (stereo unspecified)	CendR NRP1 mod 25.8
N/C(=N/OC(=O)c1cccc([N+](=O)[O-])c1)c1cccc([N+](=O)[O-])c1	none
COc1ccc(N=Nc2cnc(C)nc2-c2ccccc2)cc1	SENP8 block-2 45.4
Cc1cnc(C(=O)Nc2ccc(C(C)C)cc2)cn1	none
CC(C)(C)c1ccc(S(=O)(=O)/N=C2\C=C(NS(=O)(=O)c3ccccc3)C(=O)c3ccccc32)cc1	SENP8 block-2 51
O=C(COc1ccc(Cl)cc1)NCc1nnc(SCC(=O)NCCc2ccccc2)o1	CendR NRP1 mod 19.7
Nc1c([N+](=O)[O-])cc2c3c(cccc13)CC2	none (no result: SENP8 block-1, SENP6 block, SENP7 block)
CCN(Cc1ccncc1)C(=O)c1cc(COc2ccc(F)cc2F)on1	CendR NRP1 mod 43.3
Cc1ccc(Cl)cc1NC(=O)COC(=O)CN1C(=O)C2CCCCC2C1=O (stereo unspecified)	CendR NRP1 mod 26
CCCC(=O)Nc1ccc2oc(-c3cncc(Br)c3)nc2c1	none
OCCNCc1cc(Br)ccc1OCc1ccc(Cl)cc1	none
CCCCn1nnnc1C(c1ccc(OC)cc1)N1CCN(C/C=C/c2ccccc2)CC1 (stereo unspecified)	none (no result: SENP8 block-1, SENP6 block, SENP7 block)
Cc1ccc2nc(N3CCN(C)CC3)c(C=O)c(=O)n2c1	CendR NRP1 mod 22
CCCn1nc2cc(C(=O)NCCc3ccc(C)cc3)ccc2c1OCC	CendR NRP1 mod 26
Cc1csc(N=Nc2ccc(N(C)C)cc2)[n+]1[O-]	none (no result: SENP8 block-1, SENP6 block, SENP7 block)
CSc1ccc(/C=C/C(=O)OCC(=O)N2CCN(c3ccccc3)CC2)cc1	none (no result: SENP8 block-1, SENP6 block, SENP7 block)
COc1c2c(c(OC)c3c1c(=O)c1ccccc1n3C)OCO2	none (no result: SENP8 block-1, SENP6 block, SENP7 block)
CCCCn1c(SCC(=O)Nc2cc(C)on2)nnc1-c1cccnc1	CendR NRP1 mod 21.8
O=C(CCn1cncn1)N1CCCC(N2CCN(c3ccc(F)cc3)CC2)C1 (stereo unspecified)	CendR NRP1 mod 24.7
Cc1oc2c(c1C(=O)NCc1cccnc1)C(=O)c1ccccc1C2=O	SENP6 block 84.3, SENP7 block 73.6 (no result: SENP1 FRET inh, SENP8 block-2, CendR NRP1 mod)
Cc1ccc(NC(=O)c2cc3ccccc3o2)cc1Cl	none
Nc1nc2c(s1)CCc1c-2cnn1-c1ccccc1	SENP6 block 61.7
Cc1ccc2[nH]c(=O)c(CN(CC3CCCO3)S(=O)(=O)c3c(C)ccc4nsnc34)cc2c1 (stereo unspecified)	none
COc1cc2nc(CN3CCN(S(=O)(=O)c4ccccc4[N+](=O)[O-])CC3)[nH]c(=O)c2cc1OC	none (no result: SENP8 block-1, SENP6 block, SENP7 block)
CC(=O)Nc1ccc(C(=O)NNC(=O)c2csc(N3CCOCC3)n2)cc1	none (no result: SENP8 block-1, SENP6 block, SENP7 block)
